# Source: ChEMBL document CHEMBL3259519, “Targeting triple-negative breast cancer cells with 6,7-bis(hydroxymethyl)-1H,3H-pyrrolo[1,2-c]thiazoles” (Eur J Med Chem, 2014)
# pIC50: −log10 of the molar value. Active and inactive are the calls of the source. No cut-off for these calls is given here.
# How the values were obtained:
# [1] = tested on: HCC1954; experiment: Antiproliferative activity against human HCC1954 cells expressing HER2 assessed as growth inhibition after 72 hrs by MTT assay; assay type: functional, cell-based; details: HCC1954, 72 h
# In short: (§1)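 Cells were seeded at 2x10^4/well and left to attach overnight. Compounds in DMSO were diluted in medium and applied for 24, 48, 72 or 96 h. Cells were then PBS-washed and given 0.5 mg/mL MTT (pH 7.4) at 37 °C for 4 h. Formazan was dissolved in acid isopropanol. IC50 came from dose-response curves by exponential decay fitting (r2>0.9), with 95% CI.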
# [2] = tested on: HCC1806; experiment: Antiproliferative activity against ER, PR, HER2-deficient human HCC1806 cells as growth inhibition after 48 hrs by MTT assay; assay type: functional, cell-based; details: HCC1806, 48 h; in short: as §1
# [3] = tested on: HCC1954; experiment: Antiproliferative activity against human HCC1954 cells expressing HER2 assessed as growth inhibition after 24 hrs by MTT assay; assay type: functional, cell-based; details: HCC1954, 24 h; in short: as §1
# [4] = tested on: HCC1806; experiment: Antiproliferative activity against ER, PR, HER2-deficient human HCC1806 cells as growth inhibition after 72 hrs by MTT assay; assay type: functional, cell-based; details: HCC1806, 72 h; in short: as §1
# [5] = tested on: HCC1954; experiment: Antiproliferative activity against human HCC1954 cells expressing HER2 assessed as growth inhibition after 96 hrs by MTT assay; assay type: functional, cell-based; details: HCC1954, 96 h; in short: as §1
# [6] = tested on: MCF7; experiment: Antiproliferative activity against human MCF7 cells expressing ER and BRCA2 assessed as growth inhibition after 24 hrs by MTT assay; assay type: functional, cell-based; details: MCF7, 24 h; in short: as §1
# [7] = tested on: HCC1954; experiment: Antiproliferative activity against human HCC1954 cells expressing HER2 assessed as growth inhibition after 48 hrs by MTT assay; assay type: functional, cell-based; details: HCC1954, 48 h; in short: as §1
# [8] = tested on: MCF7; experiment: Antiproliferative activity against human MCF7 cells expressing ER and BRCA2 assessed as growth inhibition after 96 hrs by MTT assay; assay type: functional, cell-based; details: MCF7, 96 h; in short: as §1
# [9] = tested on: HCC1806; experiment: Antiproliferative activity against ER, PR, HER2-deficient human HCC1806 cells as growth inhibition after 96 hrs by MTT assay; assay type: functional, cell-based; details: HCC1806, 96 h; in short: as §1
# [10] = tested on: HCC1806; experiment: Antiproliferative activity against ER, PR, HER2-deficient human HCC1806 cells as growth inhibition after 24 hrs by MTT assay; assay type: functional, cell-based; details: HCC1806, 24 h; in short: as §1
# [11] = tested on: MCF7; experiment: Antiproliferative activity against human MCF7 cells expressing ER and BRCA2 assessed as growth inhibition after 72 hrs by MTT assay; assay type: functional, cell-based; details: MCF7, 72 h; in short: as §1
# [12] = tested on: MCF7; experiment: Antiproliferative activity against human MCF7 cells expressing ER and BRCA2 assessed as growth inhibition after 48 hrs by MTT assay; assay type: functional, cell-based; details: MCF7, 48 h; in short: as §1
# [13] = tested on: HCC1806; experiment: Induction of DNA strand break in ER, PR, HER2-deficient human HCC1806 cells at IC50 after 48 hrs by alkaline comet assay; assay type: functional, cell-based
# In short: (§2)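 5x10^5 cells got IC50 or 3x IC50 for 48 h (DMSO 0.1%); H2O2-treated cells served as positive control. Cells in 1% low-melt agarose went onto slides precoated with normal-melt agarose. Slides were lysed overnight in alkaline buffer (2.5 M NaCl, EDTA, Tris, DMSO, Triton X-100). Electrophoresis ran in 300 mM NaOH/1 mM EDTA (pH>13) at 25 V for 15 min. Slides were neutralized in Tris pH 7.4 and stained with 25 µg/mL ethidium bromide for fluorescence microscopy.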
# [14] = tested on: HCC1806; experiment: Induction of apoptosis in triple negative ER, PR, HER2-deficient human HCC1806 cells assessed as increase of late apoptotic/nectrotic cells at IC50 after 48 hrs by Annexin V/propidium iodide staining-based flow cytometry relative to control; assay type: functional, cell-based
# In short: (§3)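 2x10^6 cells were attached overnight, then given IC50 for 48 h (DMSO 0.1%). PBS-washed cells were stained with Annexin V-FITC and PI in binding buffer for 15 min at 4 °C in the dark. Flow cytometry used 488 nm excitation. Cells were gated as viable, apoptotic, late apoptotic/necrotic or necrotic, reported as mean ± SD (n≥5).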
# [15] = tested on: MCF7; experiment: Cell cycle arrest in human MCF7 cells expressing ER and BRCA2 assessed as decrease in accumulation at G0/G1 phase at IC50 after 48 hrs by propidium staining-based FACS analysis; assay type: functional
# In short: (§4)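 2x10^6 cells were attached overnight, then exposed to IC50 for 48 h (DMSO 0.1%). They were fixed in ice-cold 70% ethanol for 30 min in the dark, PBS-washed and stained with PI/RNase for 15 min at RT. Flow cytometry used 488 nm excitation and a 585/42 filter. Sub-G0, G0/G1, S and G2/M fractions were reported as mean ± SD (n≥5).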
# [16] = tested on: MCF7; experiment: Induction of DNA strand break in human MCF7 cells expressing ER and BRCA2 at 3 x IC50 after 48 hrs by alkaline comet assay; assay type: functional, cell-based; in short: as §2
# [17] = tested on: HCC1806; experiment: Cytotoxicity against ER, PR, HER2-deficient human HCC1806 cells as reduction of total protein content at IC50 incubated for 48 hrs by SRB assay relative to control; assay type: functional; design: scale not given: the % may be the effect or the level left
# [18] = tested on: HCC1806; experiment: Cell cycle arrest in ER, PR, HER2-deficient human HCC1806 cells as accumulation at pre-G0 phase phase at IC50 after 48 hrs by propidium staining-based FACS analysis; assay type: functional; in short: as §4
# [19] = tested on: MCF7; experiment: Cell cycle arrest in human MCF7 cells expressing ER and BRCA2 assessed as blockade at G2/M phase at IC50 after 48 hrs by propidium staining-based FACS analysis; assay type: functional; in short: as §4
# [20] = tested on: MCF7; experiment: Induction of apoptosis in human MCF7 cells expressing ER and BRCA2 assessed as early apoptotic cells at IC50 after 48 hrs by Annexin V/propidium iodide staining-based flow cytometry relative to control; assay type: functional, cell-based; in short: as §3
# [21] = tested on: HCC1806; experiment: Induction of DNA strand break in ER, PR, HER2-deficient human HCC1806 cells at 3 x IC50 after 48 hrs by alkaline comet assay; assay type: functional, cell-based; in short: as §2
# [22] = tested on: MCF7; experiment: Induction of apoptosis in human MCF7 cells expressing ER and BRCA2 assessed as increase of necrotic cells at IC50 after 48 hrs by Annexin V/propidium iodide staining-based flow cytometry relative to control; assay type: functional, cell-based; in short: as §3
# [23] = tested on: HCC1806; experiment: Induction of apoptosis in triple negative ER, PR, HER2-deficient human HCC1806 cells assessed as decrease of viable cells at IC50 after 48 hrs by Annexin V/propidium iodide staining-based flow cytometry relative to control; assay type: functional; in short: as §3
# [24] = tested on: MCF7; experiment: Induction of apoptosis in human MCF7 cells expressing ER and BRCA2 assessed as increase in p53 expression at IC50 after 48 hrs by Western blotting analysis relative to control; assay type: functional, cell-based
# In short: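 Cells were treated with IC50 for 48 h and lysed on ice in RIPA with protease inhibitors, then sonicated and centrifuged. Protein was quantified by BCA and separated on 10% SDS-PAGE, then transferred and blocked with 4% BSA/TBS-T. Blots were probed overnight at 4 °C with anti-p53 (DO7) and actin, then anti-mouse secondary. ECF fluorescence was scanned and quantified.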
# [25] = tested on: MCF7; experiment: Induction of apoptosis in human MCF7 cells expressing ER and BRCA2 assessed as increase in Bax/Bcl2 expression ratio at IC50 after 48 hrs by flow cytometry relative to control
# [26] = tested on: MCF7; experiment: Induction of apoptosis in human MCF7 cells expressing ER and BRCA2 assessed as increase of late apoptotic/nectrotic cells at IC50 after 48 hrs by Annexin V/propidium iodide staining-based flow cytometry relative to control; assay type: functional, cell-based; in short: as §3
# [27] = tested on: MCF7; experiment: Cytotoxicity against human MCF7 cells expressing ER and BRCA2 assessed as reduction of total protein content at IC50 after 48 hrs by SRB assay relative to control; assay type: functional; design: scale not given: the % may be the effect or the level left
# [28] = tested on: HCC1806; experiment: Cell cycle arrest in ER, PR, HER2-deficient human HCC1806 cells as decrease in accumulation at G0/G1 phase at IC50 after 48 hrs by propidium staining-based FACS analysis; assay type: functional; in short: as §4
# [29] = tested on: HCC1806; experiment: Induction of apoptosis in ER, PR, HER2-deficient human HCC1806 cells as increase in Bax/Bcl2 expression ratio at IC50 after 48 hrs by flow cytometry relative to control
# [30] = tested on: MCF7; experiment: Cell cycle arrest in human MCF7 cells expressing ER and BRCA2 assessed as increase in accumulation at S phase at IC50 after 48 hrs by propidium staining-based FACS analysis; assay type: functional; in short: as §4
# [31] = tested on: HCC1806; experiment: Induction of apoptosis in triple negative ER, PR, HER2-deficient human HCC1806 cells assessed as reduction of long term cell survival at IC50 after 48 hrs by clonogenic assay relative to control
# [32] = tested on: MCF7; experiment: Induction of DNA strand break in human MCF7 cells expressing ER and BRCA2 at IC50 after 48 hrs by alkaline comet assay; assay type: functional, cell-based; in short: as §2
# [33] = tested on: MCF7; experiment: Induction of apoptosis in human MCF7 cells expressing ER and BRCA2 assessed as decrease in viable cells at IC50 after 48 hrs by Annexin V/propidium iodide staining-based flow cytometry relative to control; assay type: functional; in short: as §3
# [34] = tested on: HCC1806; experiment: Cell cycle arrest in ER, PR, HER2-deficient human HCC1806 cells as accumulation at S phase at IC50 after 48 hrs by propidium staining-based FACS analysis; assay type: functional; in short: as §4
# [35] = tested on: MCF7; experiment: Cytotoxicity against human MCF7 cells expressing ER and BRCA2 assessed as reduction of survival factor at IC50 incubated for 48 hrs measured after 12 days by crystal violet staining-based clonogenic assay; assay type: functional, cell-based
# [36] = tested on: HCC1806; experiment: Cytotoxicity against ER, PR, HER2-deficient human HCC1806 cells as reduction of survival factor at IC50 incubated for 48 hrs measured after 12 days by crystal violet staining-based clonogenic assay; assay type: functional
# [37] = tested on: HCC1806; experiment: Induction of apoptosis in triple negative ER, PR, HER2-deficient human HCC1806 cells assessed as increase of necrotic cells at IC50 after 48 hrs by Annexin V/propidium iodide staining-based flow cytometry relative to control; assay type: functional, cell-based; in short: as §3
# [38] = tested on: HCC1806; experiment: Cell cycle arrest in ER, PR, HER2-deficient human HCC1806 cells as blockade at G0/G1 phase at IC50 after 48 hrs by propidium staining-based FACS analysis; assay type: functional; in short: as §4
# [39] = tested on: HCC1806; experiment: Cell cycle arrest in ER, PR, HER2-deficient human HCC1806 cells as accumulation at G2/M phase at IC50 after 48 hrs by propidium staining-based FACS analysis; assay type: functional; in short: as §4
Structure (SMILES),pIC50 [1],pIC50 [2],pIC50 [3],pIC50 [4],pIC50 [5],pIC50 [6],pIC50 [7],pIC50 [8],pIC50 [9],pIC50 [10],pIC50 [11],pIC50 [12],Activity [13],Activity [14],Activity [15],Activity [16],Activity [17] [%],Activity [19],Activity [21],Activity [22],other results
Cc1c(CO)c(CO)c2n1[C@H](c1ccccc1)SC2(C)C,4.25,4.38,4.00,4.57,4.47,< 4.00,4.16,< 4.00,4.67,< 4.00,< 4.00,< 4.00,,,,,,,,,
COc1ccc([C@H]2SCc3c(CO)c(CO)c(C)n32)cc1,4.25,4.55,< 4.00,4.71,4.72,< 4.00,4.07,5.18,4.91,4.05,4.49,4.33,,,,,,,,,
Cc1c(CO)c(CO)c2n1[C@@H](c1ccc(O)cc1)SC2,4.33,4.58,< 4.00,4.92,4.56,< 4.00,4.18,4.53,5.27,4.10,4.27,4.06,Active,Active,Active,Active,50,inactive,Active,Active,Activity [18]: Active; Activity [20]: Active; Activity [23]: Active; Activity [24]: Active; Activity [25]: Active; Activity [26]: Active; Activity [27]: 15.4%; Activity [28]: Active; Activity [29]: Active; Activity [30]: Active; Activity [31]: 1.4%; Activity [32]: Active; Activity [33]: 21.4%; Activity [34]: Active; Activity [35]: Active; Activity [36]: <2%; Activity [37]: Active
Cc1c(CO)c(CO)c2n1[C@H](c1ccccc1)SC2,4.83,4.20,< 4.00,4.11,4.93,,4.25,,4.54,< 4.00,,,,,,,,,,,
Cc1c(CO)c(CO)c2n1[C@@H](c1ccccc1)SC2,4.58,4.09,4.01,4.29,4.60,,4.57,,4.86,< 4.00,,,Active,Active,Active,Active,50,Active,Active,Active,Activity [23]: 60%; Activity [38]: Active; Activity [26]: Active; Activity [39]: inactive; Activity [27]: 50%; Activity [30]: Active; Activity [32]: Active; Activity [33]: 55%; Activity [34]: inactive; Activity [35]: Active; Activity [36]: <2%; Activity [37]: Active
